For three compounds, Activity results are on record in ChEMBL document CHEMBL1152541, “Staurosporine tethered peptide ligands that target cAMP-dependent protein kinase (PKA): optimization and selectivity profiling” (Bioorg Med Chem, 2009).

Experiment [1] addresses Mitogen-activated protein kinase 11 (Homo sapiens) (UniProt Q15759). Kind of experiment: Binding affinity to human p38beta at 500 nM by cell-based competition binding assay relative to control in presence of DTT.
Experiment [2] deals with T1, TGF-beta receptor type-1 (Homo sapiens) (UniProt P36897).
T1 sequence (whole entry): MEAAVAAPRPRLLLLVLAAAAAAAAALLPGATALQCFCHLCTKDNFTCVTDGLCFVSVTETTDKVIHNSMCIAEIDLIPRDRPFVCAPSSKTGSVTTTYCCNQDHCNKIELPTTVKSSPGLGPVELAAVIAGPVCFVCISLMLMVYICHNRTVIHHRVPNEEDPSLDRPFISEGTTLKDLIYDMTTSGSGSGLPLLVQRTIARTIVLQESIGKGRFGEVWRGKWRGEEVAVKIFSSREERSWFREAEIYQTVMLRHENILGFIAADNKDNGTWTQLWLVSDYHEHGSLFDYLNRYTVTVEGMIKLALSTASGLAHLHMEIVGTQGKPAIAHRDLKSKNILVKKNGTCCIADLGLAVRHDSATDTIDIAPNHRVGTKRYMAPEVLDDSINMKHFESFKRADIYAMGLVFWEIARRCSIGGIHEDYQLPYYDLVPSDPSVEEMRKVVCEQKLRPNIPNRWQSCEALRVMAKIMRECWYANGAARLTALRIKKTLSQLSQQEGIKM
Kind of experiment: Binding affinity to human TGFBR1 at 500 nM by cell-based competition binding assay relative to control in presence of DTT.

The target of experiment [3] is Glycogen synthase kinase-3 beta (Homo sapiens) (UniProt P49841). Kind of experiment: Binding affinity to human GSK3-beta at 500 nM by cell-based competition binding assay relative to control in presence of DTT. The method, boiled down: (§1)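 Competition binding screen (Ambit) across a panel of 90 kinases, scoring test ligand displacement of each kinase's binding relative to control. The screen ran under reducing conditions with 7.5 mM DTT.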

Experiment [4] deals with Receptor tyrosine-protein kinase erbB-2 (Homo sapiens) (UniProt P04626). Kind of experiment: Binding affinity to human ERBB2 at 500 nM by cell-based competition binding assay relative to control in presence of DTT. The method in brief:
(§2)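 Commercial (Ambit) competitive kinase-binding panel of 90 kinases measured the binding profile. Run under reducing conditions of 7.5 mM DTT. Binding is expressed relative to control.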

Experiment [5] addresses Platelet-derived growth factor receptor beta (Homo sapiens) (UniProt P09619). Kind of experiment: Binding affinity to human PDGFRbeta at 200 nM by cell-based competition binding assay relative to control in presence of DTT.
Experiment [6] deals with Casein kinase I isoform delta (Homo sapiens) (UniProt P48730). Kind of experiment: Binding affinity to human CSNK1D at 200 nM by cell-based competition binding assay relative to control in presence of DTT. The method in brief: as §2
Chain of Casein kinase I isoform delta (Homo sapiens) (P48730 whole entry, looked up, canonical isoform): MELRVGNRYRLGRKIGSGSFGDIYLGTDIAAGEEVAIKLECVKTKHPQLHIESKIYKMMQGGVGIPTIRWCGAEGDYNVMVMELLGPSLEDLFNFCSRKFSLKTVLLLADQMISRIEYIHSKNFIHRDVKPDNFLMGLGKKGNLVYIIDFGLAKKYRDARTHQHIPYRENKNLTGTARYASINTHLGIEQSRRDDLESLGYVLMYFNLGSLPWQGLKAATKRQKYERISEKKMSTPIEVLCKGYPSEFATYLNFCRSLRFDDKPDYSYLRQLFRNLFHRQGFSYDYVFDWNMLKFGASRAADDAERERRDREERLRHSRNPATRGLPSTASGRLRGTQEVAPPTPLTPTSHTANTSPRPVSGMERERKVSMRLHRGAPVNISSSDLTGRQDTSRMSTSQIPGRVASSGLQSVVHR
Experiment [7] addresses Aurora kinase B (Homo sapiens) (UniProt Q96GD4). Kind of experiment: Binding affinity to human aurora kinase B at 200 nM by cell-based competition binding assay relative to control in presence of DTT.
The target of experiment [8] is T2, Bone morphogenetic protein receptor type-2 (Homo sapiens) (UniProt Q13873).
T2 sequence (whole entry): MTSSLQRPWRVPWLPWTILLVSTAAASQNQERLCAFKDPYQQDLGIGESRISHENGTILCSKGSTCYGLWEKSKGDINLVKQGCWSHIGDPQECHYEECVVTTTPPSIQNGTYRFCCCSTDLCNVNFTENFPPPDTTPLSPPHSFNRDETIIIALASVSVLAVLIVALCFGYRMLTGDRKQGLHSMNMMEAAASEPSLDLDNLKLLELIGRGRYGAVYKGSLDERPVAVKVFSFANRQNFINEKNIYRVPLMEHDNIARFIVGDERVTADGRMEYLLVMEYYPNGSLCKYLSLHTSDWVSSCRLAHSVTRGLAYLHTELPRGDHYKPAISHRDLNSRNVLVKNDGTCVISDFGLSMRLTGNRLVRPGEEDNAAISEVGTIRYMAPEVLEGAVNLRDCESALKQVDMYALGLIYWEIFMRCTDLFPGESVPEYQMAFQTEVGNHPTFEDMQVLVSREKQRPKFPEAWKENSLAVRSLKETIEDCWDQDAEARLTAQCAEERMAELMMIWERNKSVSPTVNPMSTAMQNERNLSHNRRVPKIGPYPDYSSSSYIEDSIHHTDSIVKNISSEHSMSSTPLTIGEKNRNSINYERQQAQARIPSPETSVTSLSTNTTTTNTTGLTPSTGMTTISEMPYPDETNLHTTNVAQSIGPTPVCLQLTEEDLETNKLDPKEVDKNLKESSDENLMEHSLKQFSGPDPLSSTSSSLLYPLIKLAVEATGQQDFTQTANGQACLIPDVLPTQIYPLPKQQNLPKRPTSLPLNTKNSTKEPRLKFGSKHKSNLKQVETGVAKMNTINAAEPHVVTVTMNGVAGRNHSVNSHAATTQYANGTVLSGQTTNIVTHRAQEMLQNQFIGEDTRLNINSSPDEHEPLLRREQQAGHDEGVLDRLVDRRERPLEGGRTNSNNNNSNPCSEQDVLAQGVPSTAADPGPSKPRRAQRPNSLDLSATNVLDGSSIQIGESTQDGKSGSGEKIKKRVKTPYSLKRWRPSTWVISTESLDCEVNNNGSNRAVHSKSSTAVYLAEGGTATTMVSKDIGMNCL
Kind of experiment: Binding affinity to human BMPR2 at 200 nM by cell-based competition binding assay relative to control in presence of DTT. The method in brief: (§3)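 Kinase binding profiling ran on a commercial (Ambit) competitive binding screen against a panel of 90 kinases. The screen used reducing conditions with 7.5 mM DTT. To withstand the DTT, the bivalent ligand was tested as its amide isostere, with the disulfide replaced. A staurosporine derivative carrying a 3 β-alanine linker was run as the reference compound.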

Experiment [9] addresses Tyrosine-protein kinase ABL1 (Homo sapiens) (UniProt P00519). Kind of experiment: Binding affinity to human ABL1 at 200 nM by cell-based competition binding assay relative to control in presence of DTT. The method, boiled down:
as §3

For experiment [10], the system named is Serine/threonine-protein kinase B-raf (Homo sapiens), P15056 [V600E]. Kind of experiment: Binding affinity to human BRAF V600E mutant at 50 nM by cell-based competition binding assay relative to control in presence of DTT. The method in brief:
as §3

The target in experiment [11] is Mitogen-activated protein kinase 9 (Homo sapiens) (UniProt P45984). Kind of experiment: Binding affinity to human JNK2 at 50 nM by cell-based competition binding assay relative to control in presence of DTT. The method in brief: as §1
Chain of Mitogen-activated protein kinase 9 (Homo sapiens) (P45984 whole entry, looked up): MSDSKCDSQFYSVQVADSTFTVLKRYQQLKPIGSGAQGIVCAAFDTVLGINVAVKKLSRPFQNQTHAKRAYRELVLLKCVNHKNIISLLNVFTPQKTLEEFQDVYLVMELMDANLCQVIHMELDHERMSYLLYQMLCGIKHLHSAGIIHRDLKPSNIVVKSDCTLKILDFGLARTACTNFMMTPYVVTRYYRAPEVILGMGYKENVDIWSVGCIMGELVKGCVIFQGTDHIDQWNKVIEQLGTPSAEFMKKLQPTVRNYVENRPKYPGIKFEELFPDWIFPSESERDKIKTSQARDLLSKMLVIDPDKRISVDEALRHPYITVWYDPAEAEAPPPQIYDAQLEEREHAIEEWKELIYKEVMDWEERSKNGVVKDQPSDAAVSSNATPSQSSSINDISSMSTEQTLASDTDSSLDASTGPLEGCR

*1 amine or outer side, *2 acyl side, *3 side chain or, on linkers, in order; H or OH if unused. Where a SMILES comes first, the peptide text is derived from it. Bridges are numbered along the chain shown (N, C = ends). [ ]: non-standard residue; d: D form. The star is where a group is joined. Staurosporine = CO[C@@H]1[C@H](N(C)*)C[C@H]2O[C@]1(C)n1c3ccccc3c3c4c(c5c6ccccc6n2c5c31)C(=O)NC4; Suc = O=C(CCC(=O)[*:2])[*:1]; Dap = NC[C@H](N)C(=O)O; βAla = NCCC(=O)O

Chain of Aurora kinase B (Homo sapiens) (Q96GD4 whole entry): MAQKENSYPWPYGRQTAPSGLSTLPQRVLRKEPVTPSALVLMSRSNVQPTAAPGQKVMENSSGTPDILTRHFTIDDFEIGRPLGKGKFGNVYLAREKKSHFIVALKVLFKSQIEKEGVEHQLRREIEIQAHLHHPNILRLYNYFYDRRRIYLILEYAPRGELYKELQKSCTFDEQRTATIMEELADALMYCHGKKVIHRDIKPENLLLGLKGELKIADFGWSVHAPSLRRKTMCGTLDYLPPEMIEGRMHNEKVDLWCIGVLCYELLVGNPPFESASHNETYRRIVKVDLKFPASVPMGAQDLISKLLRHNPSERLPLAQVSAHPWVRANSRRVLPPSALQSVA
Chain of Serine/threonine-protein kinase B-raf (Homo sapiens), P15056 [V600E] (P15056 whole entry V600E): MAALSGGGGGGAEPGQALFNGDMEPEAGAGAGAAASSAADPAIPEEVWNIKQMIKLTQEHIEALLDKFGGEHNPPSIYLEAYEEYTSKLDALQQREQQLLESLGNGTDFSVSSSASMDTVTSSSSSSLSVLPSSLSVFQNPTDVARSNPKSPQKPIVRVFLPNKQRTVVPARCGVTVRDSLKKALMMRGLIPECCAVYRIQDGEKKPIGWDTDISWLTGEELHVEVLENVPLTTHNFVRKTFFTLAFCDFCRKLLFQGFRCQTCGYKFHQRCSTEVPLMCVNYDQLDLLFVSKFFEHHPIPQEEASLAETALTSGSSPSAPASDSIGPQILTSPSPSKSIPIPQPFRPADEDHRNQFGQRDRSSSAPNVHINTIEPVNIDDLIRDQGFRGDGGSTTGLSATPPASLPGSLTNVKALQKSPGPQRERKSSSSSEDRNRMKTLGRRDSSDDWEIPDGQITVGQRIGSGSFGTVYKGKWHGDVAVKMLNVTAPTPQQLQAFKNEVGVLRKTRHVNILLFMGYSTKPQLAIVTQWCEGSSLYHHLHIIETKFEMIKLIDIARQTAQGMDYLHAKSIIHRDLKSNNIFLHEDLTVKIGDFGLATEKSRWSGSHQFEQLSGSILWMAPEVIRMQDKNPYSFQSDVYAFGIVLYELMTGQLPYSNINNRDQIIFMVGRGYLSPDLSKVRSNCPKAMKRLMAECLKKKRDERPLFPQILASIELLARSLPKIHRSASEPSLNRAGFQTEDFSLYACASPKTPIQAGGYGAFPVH
Chain of Receptor tyrosine-protein kinase erbB-2 (Homo sapiens) (P04626 whole entry): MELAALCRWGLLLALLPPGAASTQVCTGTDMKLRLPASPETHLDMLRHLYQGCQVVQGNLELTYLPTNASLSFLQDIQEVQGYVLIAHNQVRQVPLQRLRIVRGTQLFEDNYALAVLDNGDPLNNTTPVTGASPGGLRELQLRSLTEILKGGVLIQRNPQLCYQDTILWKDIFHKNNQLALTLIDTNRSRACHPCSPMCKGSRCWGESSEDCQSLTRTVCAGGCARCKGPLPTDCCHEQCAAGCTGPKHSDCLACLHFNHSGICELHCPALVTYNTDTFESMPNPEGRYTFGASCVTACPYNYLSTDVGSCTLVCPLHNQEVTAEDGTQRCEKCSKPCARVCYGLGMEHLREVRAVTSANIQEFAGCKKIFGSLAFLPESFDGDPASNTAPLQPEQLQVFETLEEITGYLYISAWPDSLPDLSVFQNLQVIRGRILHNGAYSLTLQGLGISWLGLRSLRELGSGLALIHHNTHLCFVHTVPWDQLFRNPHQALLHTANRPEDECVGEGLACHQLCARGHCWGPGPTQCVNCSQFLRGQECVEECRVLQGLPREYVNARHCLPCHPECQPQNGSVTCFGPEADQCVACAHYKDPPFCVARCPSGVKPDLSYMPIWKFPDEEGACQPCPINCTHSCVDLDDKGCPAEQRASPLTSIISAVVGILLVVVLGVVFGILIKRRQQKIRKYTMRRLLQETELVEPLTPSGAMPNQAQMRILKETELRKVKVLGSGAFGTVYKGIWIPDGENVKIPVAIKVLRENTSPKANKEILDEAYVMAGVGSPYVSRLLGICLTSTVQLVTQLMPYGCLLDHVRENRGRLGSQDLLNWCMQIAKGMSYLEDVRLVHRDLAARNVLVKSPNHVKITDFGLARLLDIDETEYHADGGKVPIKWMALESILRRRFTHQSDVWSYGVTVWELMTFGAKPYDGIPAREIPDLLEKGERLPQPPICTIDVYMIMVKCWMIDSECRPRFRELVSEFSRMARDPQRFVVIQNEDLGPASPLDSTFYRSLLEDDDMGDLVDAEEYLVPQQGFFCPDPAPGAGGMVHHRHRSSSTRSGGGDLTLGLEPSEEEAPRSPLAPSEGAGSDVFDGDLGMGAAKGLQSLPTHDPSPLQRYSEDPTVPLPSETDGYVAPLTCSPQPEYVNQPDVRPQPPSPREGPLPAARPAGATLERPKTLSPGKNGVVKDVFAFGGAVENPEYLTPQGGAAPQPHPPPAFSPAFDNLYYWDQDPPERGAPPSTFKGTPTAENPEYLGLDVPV
Chain of Mitogen-activated protein kinase 11 (Homo sapiens) (Q15759 whole entry): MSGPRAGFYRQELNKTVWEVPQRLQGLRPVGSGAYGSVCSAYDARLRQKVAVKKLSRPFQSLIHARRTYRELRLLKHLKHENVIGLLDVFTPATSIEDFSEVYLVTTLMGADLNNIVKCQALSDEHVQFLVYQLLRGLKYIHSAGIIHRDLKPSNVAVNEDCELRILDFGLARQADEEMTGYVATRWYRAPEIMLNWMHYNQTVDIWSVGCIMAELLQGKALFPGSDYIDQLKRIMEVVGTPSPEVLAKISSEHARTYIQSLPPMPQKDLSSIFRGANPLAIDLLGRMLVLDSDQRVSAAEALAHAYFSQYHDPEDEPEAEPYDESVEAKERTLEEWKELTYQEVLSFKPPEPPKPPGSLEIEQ
Chain of Platelet-derived growth factor receptor beta (Homo sapiens) (P09619 whole entry, canonical isoform): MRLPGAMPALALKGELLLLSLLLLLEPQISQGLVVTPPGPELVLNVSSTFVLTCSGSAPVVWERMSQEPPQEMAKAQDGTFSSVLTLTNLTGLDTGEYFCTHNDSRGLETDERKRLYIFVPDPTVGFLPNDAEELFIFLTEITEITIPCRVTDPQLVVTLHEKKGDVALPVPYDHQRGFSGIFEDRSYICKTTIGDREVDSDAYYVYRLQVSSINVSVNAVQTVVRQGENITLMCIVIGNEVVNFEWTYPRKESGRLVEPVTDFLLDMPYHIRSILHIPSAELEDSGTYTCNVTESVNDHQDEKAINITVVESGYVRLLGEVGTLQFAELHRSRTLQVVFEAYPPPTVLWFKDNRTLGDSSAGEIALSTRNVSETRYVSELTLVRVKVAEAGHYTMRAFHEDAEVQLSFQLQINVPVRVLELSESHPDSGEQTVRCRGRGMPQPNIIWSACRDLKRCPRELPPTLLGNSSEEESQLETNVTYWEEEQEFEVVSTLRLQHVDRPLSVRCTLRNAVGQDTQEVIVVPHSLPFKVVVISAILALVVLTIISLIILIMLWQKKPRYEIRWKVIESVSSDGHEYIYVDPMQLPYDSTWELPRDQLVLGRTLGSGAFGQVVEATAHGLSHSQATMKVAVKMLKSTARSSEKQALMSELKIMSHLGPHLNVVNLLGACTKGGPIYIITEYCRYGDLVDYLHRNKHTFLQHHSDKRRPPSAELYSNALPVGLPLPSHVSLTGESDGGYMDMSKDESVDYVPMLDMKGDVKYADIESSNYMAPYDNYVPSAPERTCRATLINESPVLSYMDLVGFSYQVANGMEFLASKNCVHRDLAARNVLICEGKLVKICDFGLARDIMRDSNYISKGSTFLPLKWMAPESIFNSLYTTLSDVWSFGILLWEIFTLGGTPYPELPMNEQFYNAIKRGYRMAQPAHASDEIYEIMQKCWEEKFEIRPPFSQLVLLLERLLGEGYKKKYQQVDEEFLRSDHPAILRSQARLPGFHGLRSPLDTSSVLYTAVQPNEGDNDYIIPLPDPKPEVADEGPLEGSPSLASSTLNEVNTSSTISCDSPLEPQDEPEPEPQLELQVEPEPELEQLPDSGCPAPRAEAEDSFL

`CO[C@@H]1[C@H](N(C)C(=O)CCC(=O)NCCC(=O)NCCC(=O)NCCC(N)=O)C[C@H]2O[C@]1(C)n1c3ccccc3c3c4c(c5c6ccccc6n2c5c31)C(=O)NC4`: the Activity stood at 100% in experiment [1], 75% in [2], 94% in [3] and 95% in experiment [4].
For `CO[C@@H]1[C@H](N(C)C(=O)CCC(=O)NCCC(=O)NCCC(=O)NCCC(=O)NCCC(=O)NCCC(=O)NCCC(=O)NCCC(=O)N[C@H]2CSSC[C@@H](C(=O)NCC(N)=O)NC(=O)CNC(=O)[C@H](Cc3ccccc3)NC(=O)[C@H](C(C)C)NC(=O)[C@H](CCCNC(=N)N)NC(=O)[C@H](Cc3ccccc3)NC(=O)[C@H](C(C)C)NC2=O)C[C@H]2O[C@]1(C)n1c3ccccc3c3c4c(c5c6ccccc6n2c5c31)C(=O)NC4` ({Staurosporine-Suc-βAla-βAla-βAla-βAla-βAla-βAla-βAla}-CVFRVFGCG-NH2; disulfide 1-8), the Activity amounted to 3.2% in experiment [5]; 100% in [6]; 5.8% in experiment [7]; 93% in experiment [8]; 100% in experiment [9].
Consider `CO[C@@H]1[C@H](N(C)C(=O)CCC(=O)NCCC(=O)NCCC(=O)NCCC(=O)NCCC(=O)NCCC(=O)NCCC(=O)NCCC(=O)N[C@H]2CNC(=O)C[C@@H](C(N)=O)NC(=O)CNC(=O)[C@H](Cc3ccccc3)NC(=O)[C@H](C(C)C)NC(=O)[C@H](CCCNC(=N)N)NC(=O)[C@H](Cc3ccccc3)NC(=O)[C@H](C(C)C)NC2=O)C[C@H]2O[C@]1(C)n1c3ccccc3c3c4c(c5c6ccccc6n2c5c31)C(=O)NC4` ({Staurosporine-Suc-βAla-βAla-βAla-βAla-βAla-βAla-βAla}-[Dap]VFRVFGD-NH2; lactam 1-8), for which the Activity in experiment [10] was 84%; in [11], 88%.
